{
  "source": "paper PMC4424388",
  "about": "(Mucosal Immunology, 2014)",
  "key": {"[1]": {"system": "Bifidobacterium adolescentis Ni3,29c", "experiment": "Antimicrobial radial diffusion assay", "format": "cell-based", "settings": "1 μg peptide, 2 mM DTT, at least three experiments", "how_it_was_run": "(§1)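 Log-phase bacteria washed and diluted to OD600 0.1. Gel: 10 mM sodium phosphate (pH 7.4 or 5.7), 0.3 mg/ml TSB powder, 1% low-EEO agarose, 0–2 mM DTT. Peptide (1 μg/μl stock in 0.01% acetic acid) pipetted into punched wells; overlay gel poured after 3 h. Inhibition-zone diameter read after up to 48 h; 2.5 mm (well/vehicle) means no activity. ≥3 experiments, mean with s.e.m.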"}, "[2]": {"system": "Lactobacillus acidophilus PZ 1138", "experiment": "Antimicrobial radial diffusion assay", "format": "cell-based", "settings": "1 μg peptide, 2 mM DTT, at least three experiments", "how_it_was_run": "as §1"}, "[3]": {"system": "Bifidobacterium breve PZ 1343", "experiment": "Antimicrobial radial diffusion assay", "format": "cell-based", "settings": "1 μg peptide, 2 mM DTT, at least three experiments", "how_it_was_run": "as §1"}, "[4]": {"system": "Bifidobacterium longum DSM 20219T", "experiment": "Antimicrobial radial diffusion assay", "format": "cell-based", "settings": "1 μg peptide, 2 mM DTT, at least three experiments", "how_it_was_run": "as §1"}, "[5]": {"system": "Streptococcus salivarius ssp thermophilus DSM20617", "experiment": "Antimicrobial radial diffusion assay", "format": "cell-based", "settings": "1 μg peptide, 2 mM DTT, at least three experiments", "how_it_was_run": "as §1"}, "[6]": {"system": "Bif. adolescentis Ni3,29c", "experiment": "Turbidity broth assay", "format": "cell-based, Bifidobacterium adolescentis", "settings": "higher peptide concentrations; causes apparent better growth in OD600", "how_it_was_run": "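Overnight Bif. adolescentis Ni3,29c was washed twice in 10 mM sodium phosphate with 1% TSB. About 5×10^5 CFU/ml were exposed to peptide at 1.25–128 μg/ml, with 2 mM DTT where indicated, for 2 h at 37 °C in an anaerobic jar. 6% TSB was then added and A600 read at 24 and 48 h; change plotted against concentration. CFU counted in parallel on Columbia blood agar. Triplicate experiments, mean with s.e.m.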"}, "[7]": {"experiment": "Chemical reduction by DTT", "format": "physicochemical", "settings": "incubation extended to 3 h or DTT increased to 10 mM; data not shown"}, "[8]": {"system": "human TRX (with rat TRX reductase, NADPH)", "experiment": "In vitro reduction assay, thioredoxin system", "format": "biochemical", "settings": "TRX increased to 6 μM or incubation prolonged to 60 min; data not shown"}, "[9]": {"experiment": "In vitro reduction assay, glutathione", "format": "physicochemical", "settings": "5 mM reduced glutathione, 100 mM sodium phosphate, 2 mM EDTA; RP-HPLC; Supplementary Figure 4"}, "glutaredoxin": {"system": "glutaredoxin", "experiment": "In vitro reduction assay, glutaredoxin", "format": "biochemical", "settings": "3 μM glutaredoxin with 5 mM reduced glutathione; RP-HPLC; Supplementary Figure 4", "how_it_was_run": "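Glutathione-based system: 5 mM reduced glutathione in 100 mM sodium phosphate with 2 mM EDTA, plus 3 μM active glutaredoxin or buffer only, incubated with oxidized peptide. Mixtures acidified with trifluoroacetic acid and analysed by RP-HPLC: C18 column, 15–45% acetonitrile (TFA-containing solvents) over 30 min at 25 °C and 0.8 ml/min.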"}, "[10]": {"system": "(anaerobic) commensal gut bacteria", "experiment": "Antimicrobial radial diffusion assay, bacteria not given", "format": "cell-based", "settings": "1 μg peptide, 2 mM DTT", "how_it_was_run": "as §1"}, "[11]": {"system": "human TRX (with rat TRX reductase, NADPH)", "settings": "cited from earlier work"}, "[12]": {"system": "Bif. adolescentis Ni3,29c", "experiment": "Transmission electron microscopy of bacteria", "format": "cell-based, Bifidobacterium adolescentis", "settings": "TEM, 200 μg/ml peptide, 2 mM DTT, 2 h 37 °C, pH 7.4"}, "[13]": {"experiment": "Retention of reduced status in buffer with DTT", "format": "physicochemical", "settings": "2 mM DTT in sodium phosphate buffer"}},
  "note": "Like-named read-outs stand apart in the source and are kept apart here.",
  "data": [
    {"molecule": "Human α-defensin 6 [HD-6]", "values": [
      {"measurement": "antibiotic activity, especially under reducing conditions", "setting": "[1]", "result": "inhibitory activity"},
      {"measurement": "antibiotic activity, especially under reducing conditions", "setting": "[2]", "result": "inhibitory activity"},
      {"measurement": "antibiotic activity, especially under reducing conditions", "setting": "[3]", "result": "inhibitory activity"},
      {"measurement": "antibiotic activity, especially under reducing conditions", "setting": "[4]", "result": "inhibitory activity"},
      {"measurement": "antibiotic activity, especially under reducing conditions", "setting": "[5]", "result": "inhibitory activity"},
      {"measurement": "aggregation in the turbidity assay", "setting": "[6]", "result": "light-scattering aggregations"},
      {"measurement": "extent of reduction of disulfide bridges by DTT", "setting": "[7]", "result": "remarkably enhanced HD-6 reduction, but the oxidized form of the peptide could still be detected"},
      {"measurement": "reduction by the TRX system", "setting": "[8]", "result": "not sufficient to completely reduce"},
      {"measurement": "reduction by glutathione", "setting": "[9]", "result": "did not lead to any reduction"},
      {"measurement": "reduction by glutaredoxin", "setting": "glutaredoxin", "result": "did not lead to any reduction"}
    ]},
    {"molecule": "human β-defensin 1 (DHYNCVSSGGQCLYSACPIFTKIQGTCYRGKAKCCK; Beta-defensin 1; UniProt P60022 33-68, looked up) [hBD-1, reference compound]", "values": [
      {"measurement": "activity under reducing conditions against several bacteria", "setting": "[10]", "result": "increased activity"},
      {"measurement": "reduction by the TRX system", "setting": "[11]", "result": "can also reduce"}
    ]},
    {"molecule": "ΔredHD-6: synthetic reduced truncated HD-6 (TCHCRRSCYSTEYSYGTCTVMGINHRFCCL; Defensin-6 reduced; UniProt Q01524 71-100, looked up, fragment)", "values": [
      {"measurement": "ultrastructural alterations of the bacterium", "setting": "[12]", "result": "disintegration of stainable intracellular structures"},
      {"measurement": "time for which the peptide retained its completely reduced status", "setting": "[13]", "result": "at least 2 h"}
    ]},
    {"molecule": "HD-5: synthetic oxidized human α-defensin 5 (peptide, UniProt Q01523 20-94, looked up, Defensin-5) Defensin alpha 5: ESLQERADEATTQKQSGEDNQDLAISFAGNGLSALRTSGSQARATCYCRTGRCATRESLSGVCEISGRLYRLCCR", "values": [
      {"measurement": "reduction by the TRX system", "setting": "[11]", "result": "can also reduce"}
    ]}
  ]
}
